One series in a line: plasma stability, mouse. The format is in vitro ADME.
A further series in a line: plasma stability, human. The format is in vitro ADME.
A short description of series [1]: solubility on formulation. The format is physicochemical. The conditions noted are these: for solubility when formulated: 10% DMSO/ 10% solutol/ 80% PBS formulation mixture; for water solubility (ease of formulation): PEG moiety instead of methoxy in the B ring.
Series [2] concerns latent EBV in MutuI cells. In words: EBV lytic reactivation, MutuI cell based assay. Also noted: species or system Epstein-Barr virus. The conditions noted are these: for potency in EBV reactivation relative to 12: analogs of 12.
Series [3] deals with latent EBV in SNU719 gastric carcinoma tumors. In words: SNU719 gastric carcinoma xenograft, BZLF1 immunoblot of tumors. The conditions noted are these: NSG mice, 30 mg/kg i.p. once per day, 4 days. The format is in vivo. The gist of the method:
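SNU719 gastric carcinoma cells (1×10^7) injected subcutaneously into left and right flanks of NSG mice (both sexes, 8-10 weeks old). From 28 days post-injection, test compound given i.p. at 30 mg/kg once daily; controls were vehicle (5% DMSO/5% Solutol) and PBS. Tumors collected after 4 days of treatment and homogenized. Immunoblot for lytic BZLF1 (Z), with β-actin as loading control.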
(Immunoblotting shows a protein as a band on a membrane.)

Another series concerns latent EBV. In words: cell based reactivation, Western blot analysis. More on the design: species or system Epstein-Barr virus. The conditions noted are these: compared with methoxy substituted counterparts; data not shown.
Series [4] can be described thus: liver microsomal stability, mouse. Format: in vitro ADME. The conditions noted are these: microsomes. Background: Liver microsomes are vesicles of endoplasmic reticulum, rich in cytochrome P450 enzymes.
In another series the test system is EBV-positive cells. The conditions noted are these: combination with Ganciclovir; cited from earlier work.
Series [5] can be described thus: liver microsomal stability, human. The conditions noted are these: microsomes. Format: in vitro ADME.
Series [6] deals with latent EBV in MutuI cells. The conditions noted are these: typical; cited from earlier work.

A value given as a limit tells only on which side of the number the result lay.

Turning to `COc1ccc(C2c3[nH]c4ccc(Cl)cc4c3CCN2C(=O)c2cccc(OC)c2)cc1` (stereo not drawn) [Compound 12], in the series “plasma stability, mouse”, the “Plasma Stability Mouse” value was above 6 h. Moreover, the “Plasma Stability Human” value in “plasma stability, human” was above 6 h.
For `COc1ccc(C2c3[nH]c4ccc(Cl)cc4c3CCN2C(=O)c2cccc(CN3CCOCC3)c2)cc1` (stereo not drawn) [Compound 18], in series [1], the solubility when formulated result is “more soluble”. Also, the “potency in EBV reactivation relative to 12” value in series [2] is listed as “maintained potency”.
Take `O=C(c1cccc(CN2CCOCC2)c1)N1CCc2c([nH]c3ccc(Cl)cc23)C1c1ccc(Cl)cc1` (stereo not drawn) [Compound 19]: the solubility when formulated result in series [1] is recorded as “more soluble”. Besides, in series [2], the “potency in EBV reactivation relative to 12” value is “maintained potency”.
As for `COc1cccc(C(=O)N2CCc3c([nH]c4ccc(Cl)cc34)C2c2ccc(O)cc2)c1` (stereo not drawn) [Compound 20], in series [1], the solubility when formulated result is on record as “more soluble”. Further, the “EBV reactivation in tumors (presence of lytic protein BZLF1)” value in series [3] was “modestly reactivates EBV”. The “potency in EBV reactivation relative to 12” value in series [2] was “maintained potency”.
Turning to `COCCOCCOCCOc1ccc(C2c3[nH]c4ccc(Cl)cc4c3CCN2C(=O)Nc2ccccc2C(=O)OC)cc1` (stereo not drawn) [Compound 21], the “activity by Western blot analysis” value with latent EBV is “comparable activity to their methoxy substituted counterparts”. Further, the “water solubility (ease of formulation)” value in [1] is given as “significantly improved water solubility”.
With `COCCOCCOCCOc1ccc(C2c3[nH]c4ccc(Cl)cc4c3CCN2C(=O)Nc2ccccc2Cl)cc1` (stereo not drawn) [Compound 22], the “activity by Western blot analysis” value in the series with latent EBV was “comparable activity to their methoxy substituted counterparts”. For the same compound, the “water solubility (ease of formulation)” value in series [1] is “significantly improved water solubility”.
Turning to `COC(=O)c1ccccc1NC(=O)N1CCc2c([nH]c3ccc(Cl)cc23)C1c1ccc(OC)cc1` (stereo not drawn) [Compound C60], the “Liver Microsomal Stability Mouse CLint” value in [4] is listed as below 0.5. For the same compound, in series [2] (human gammaherpesvirus 4, MUTU-I, read-out: potency in cells), the EC50 lay in the range of 0.15 to 0.2 µM. Besides, the “synergy with GCV in killing EBV-positive cells” value in the series with EBV-positive cells is “functions synergistically with Ganciclovir (GCV) to selectively kill EBV-positive cells”. Besides, in “plasma stability, mouse”, the “Plasma Stability Mouse” value was above 6 h. In addition, the “Plasma Stability Human” value in the series “plasma stability, human” was above 6 h. Besides, in series [5], the “Liver Microsomal Stability Human CLint” value is 0.93.
Take `CCCC(=O)[O-].[Na+]` [NaB, sodium butyrate]: the “concentration required to trigger the latent to lytic switch” value in [6] is listed as “millimolar concentrations”.
For `CCCCCCCCCCCCCC(=O)O[C@@H]1[C@@H](C)[C@@]2(O)[C@@H](C=C(CO)C[C@]3(O)C(=O)C(C)=C[C@@H]23)[C@@H]2C(C)(C)[C@]12OC(C)=O` [TPA, 12-O-tetradecanoylphorbol-13-acetate], in series [6], the “concentration required to trigger the latent to lytic switch” value was “millimolar concentrations”.

(Values after PMC6690763 (Bioorganic & medicinal chemistry letters, 2019).)
